ChEMBL document CHEMBL4715822, “Structure-based lead optimization to improve antiviral potency and ADMET properties of phenyl-1H-pyrrole-carboxamide entry inhibitors targeted to HIV-1 gp120” (Eur J Med Chem, 2018)
Converted amounts (≈) assume the structure as drawn.

How the values were obtained:
[1] = system: Human immunodeficiency virus 1; test: Antiviral activity against pseudovirus HIV-1 HXB-2 harboring Env M475I mutant infected in human U87.CD4.CXCR4 cells assessed as reduction in viral infection pretreated for 30 mins before viral infection and measured after 3 days by luciferase based assay; format: functional, cell-based, M:B_HXB2R
Procedure, shortened: (§1)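 Pseudoviruses made in HEK293T by co-transfecting an Env-deleted backbone (pSG3Δenv or pNL4-3.Luc.R-.E-) with an HXB-2 Env plasmid carrying single or double substitutions; Env sequences confirmed by sequencing. Virus pretreated 30 min with graded compound, added to U87-CD4-CXCR4 cells (1 × 10⁴/well, plated overnight), incubated 3 days. Cells lysed, luciferase measured, IC50 calculated.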

[2] = system: Human immunodeficiency virus 1; test: Antiviral activity against pseudovirus HIV-1 HXB-2 harboring Env L116P mutant infected in human U87.CD4.CXCR4 cells assessed as reduction in viral infection pretreated for 30 mins before viral infection and measured after 3 days by luciferase based assay; format: functional, cell-based, M:B_HXB2R; procedure, shortened: as §1
[3] = system: Human immunodeficiency virus 1; test: Antiviral activity against pseudovirus HIV-1 HXB-2 harboring Env I424F mutant infected in human U87.CD4.CXCR4 cells assessed as reduction in viral infection pretreated for 30 mins before viral infection and measured after 3 days by luciferase based assay; format: functional, cell-based, M:B_HXB2R; procedure, shortened: as §1
[4] = Apparent permeability across basolateral to apical side in human Caco2 cells incubated for 2 hrs by LC-MS/MS analysis; format: ADME, cell-based, Caco-2; conditions: caco-2, 2 h
Procedure, shortened: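 Caco-2 monolayers grown three weeks to differentiate; compound in transport buffer pH 7.4 (glucose, 10 mM HEPES, HBSS) added apical (A-B) or basal (B-A) side, with or without 100 μM verapamil; 2 h incubation, both sides sampled. Lucifer yellow 100 μM on A side checks integrity (≤2% transport). Papp = (dQ/dt)/(C0 × A); efflux ratio = Papp(B→A)/Papp(A→B).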

[5] = system: Human immunodeficiency virus 1; test: Antiviral activity against Laboratory adapted HIV-1 89.6 infected in human PBMC cells assessed as reduction in viral transmission to TZM-bl cells pretreated for 1 hr before viral transmission and further incubated for 48 hrs by luciferase based assay; format: functional, cell-based; conditions: Human immunodeficiency virus 1, 89.6, PBMC
[6] = system: Human immunodeficiency virus 1; test: Antiviral activity against pseudovirus HIV-1 HXB-2 harboring wild type Env infected in human U87.CD4.CXCR4 cells assessed as reduction in viral infection pretreated for 30 mins before viral infection and measured after 3 days by luciferase based assay; format: functional, cell-based; conditions: Human immunodeficiency virus 1, M:B_HXB2R
[7] = system: Human immunodeficiency virus 1; test: Antiviral activity against clinical isolate HIV-1 92US657 infected in human PBMC cells assessed as reduction in viral transmission to TZM-bl cells pretreated for 1 hr before viral transmission and further incubated for 48 hrs by luciferase based assay; format: functional, cell-based; conditions: Human immunodeficiency virus 1, 92US657, PBMC
Procedure, shortened: (§2)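 PBMC from healthy HIV-negative donors infected with replication-competent virus in the presence of 30 μg/ml DEAE-dextran. On day 4 post-infection, cells washed free of virus and counted. 2 × 10⁴ infected PBMC/well pretreated with escalating compound for 1 h at 37 °C, then co-cultured 48 h with TZM-bl targets (10⁴/well, plated 24 h before). TZM-bl lysed, luciferase read, IC50 calculated.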

[8] = system: Human immunodeficiency virus 1; test: Antiviral activity against pseudovirus HIV-1 HXB-2 harboring Env F468L mutant infected in human U87.CD4.CXCR4 cells assessed as reduction in viral infection pretreated for 30 mins before viral infection and measured after 3 days by luciferase based assay; format: functional, cell-based, M:B_HXB2R; procedure, shortened: as §1
[9] = system: Human immunodeficiency virus 1; test: Antiviral activity against clinical isolate HIV-1 BCF01 infected in human PBMC cells assessed as reduction in viral transmission to TZM-bl cells pretreated for 1 hr before viral transmission and further incubated for 48 hrs by luciferase based assay; format: functional, cell-based; conditions: Human immunodeficiency virus 1, BCF01, PBMC; procedure, shortened: as §2
[10] = Solubility in 5% DMSO at pH 7.4 at 500 uM incubated for 90 mins in shaker by spectrophotometry; format: physicochemical
Procedure, shortened: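 DMSO stock diluted to 500 μM in universal aqueous buffer pH 7.4 with 2 or 5% DMSO final; quadruplicate, 90 min shaking at room temperature in filter plate, vacuum filtered; filtrate in 20% acetonitrile read by UV absorbance at six wavelengths. Filtrate/standard ratio binned as ~500, 100–500 or <100 μM.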

SMILES: COc1cnc(-n2cnc(C)n2)c2[nH]cc(C(=O)C(=O)N3CCN(C(=O)c4ccccc4)CC3)c12
- IC50 [1]: 50 nM
- IC50 [2]: > 1000 nM
- IC50 [3]: > 1000 nM
- Papp [4]: 32 10^-6 cm/s
- IC50 [5]: 100 nM
- IC50 [6]: 8 nM
- IC50 [7]: 100 nM
- IC50 [8]: 8 nM
- IC50 [9]: > 6000 nM
- solubility kinetic at […], 500 µM [10]: 100 µM (≈ 47.3 µg/mL)
